We go through one molecule from ChEMBL document CHEMBL4373710, “DNA Structural Alteration Leading to Antibacterial Properties of 6-Nitroquinoxaline Derivatives” (J Med Chem, 2019).

In one series the test system is Staphylococcus aureus. Kind of series: Antibacterial activity against Staphylococcus aureus MTCC737 measured after 6 hrs by broth microdilution assay. In kind it is functional. The settings on record: MTCC737, 6 h. A digest of the protocol: (§1)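 Broth microdilution per CLSI; 5×10^5 cfu/mL bacteria in LB broth; compounds from DMSO stocks, final DMSO under 0.6%, with DMSO control. Plates incubated at the strain's recommended growth temperature and time; growth read as OD600.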

Series [1] concerns Staphylococcus epidermidis. Kind of series: Antibacterial activity against Staphylococcus epidermidis MTCC3615 by broth microdilution assay. The format is functional. A digest of the protocol:
as §1
(Dilution methods test growth across graded concentrations, often in twofold steps.)

Series [2] can be described thus: Antibacterial activity against Arthrobacter chlorophenolicus A6MTCC3706 by broth microdilution assay. The settings on record: Pseudarthrobacter chlorophenolicus. In kind it is functional. A digest of the protocol:
as §1

In the next series the test system is Escherichia coli. Nature of the series: Antibacterial activity against Escherichia coli MTCC1916 by broth microdilution assay. The format is functional. The gist of the method: as §1
In a further series the test system is Pseudomonas aeruginosa. Nature of the series: Antibacterial activity against Pseudomonas aeruginosa MTCC1688 by broth microdilution assay. In kind it is functional. The gist of the method: as §1
In another series the test system is HEK293. Kind of series: Cytotoxicity against HEK293 cells measured after 24 hrs by MTT assay. The settings on record: Homo sapiens, HEK293, 24 h. In kind it is cell-based. A digest of the protocol: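 HEK 293 cells, 4000/well, seeded overnight in DMEM + 10% FBS at 37°C in CO2; compound dose series for 24 h (final DMSO <0.5%, DMSO-only control). MTT at 1 mg/mL final for 3 h, formazan dissolved in DMSO, absorbance 595 nm; IC50 from triplicate OD data.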

The nature of series [3]: Binding affinity to pCDNA 3.1 (unknown origin) assessed as DNA unwinding effect up to 6:1 compound to DNA ratio measured after 16 hrs by EtBr staining agarose gel shift assay. A digest of the protocol:
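pCDNA3.1 plasmid (amplified in E. coli DH5α), 40 µM, in 50 mM NaP pH 7, 10 mM NaCl, mixed with compound at set compound:DNA base-pair ratios; 16 h at 37°C. Run on 1% agarose at 50 V ~3 h, stained with EtBr 1 µg/mL for 5 min, imaged.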

The test system of series [4] is Calf thymus DNA. Kind of series: Binding affinity to calf thymus DNA assessed as change in B-DNA structure at 15 to 60 uM by circular dichroism method. The format is nucleic-acid assay. The settings on record: Bos taurus.
Series [5] has as its system Calf thymus DNA. Kind of series: Binding affinity to calf thymus DNA assessed as appearance of induced CD at 15 to 60 uM by circular dichroism method. In kind it is nucleic-acid assay. As to conditions: Bos taurus. A general note: Circular dichroism is the unequal absorption of left and right circularly polarised light.
Another series has as its system DNA. Nature of the series: Binding affinity to Escherichia coli pBR322 DNA assessed as DNA compaction up to 5:1 compound to DNA ratio by atomic force microscopic analysis. In kind it is nucleic-acid assay. A digest of the protocol:
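Supercoiled pBR322 plasmid treated with compound at [compound]:[DNA bp] ratios from 0.5:1 up to 5:1, imaged by AFM; DNA height measured.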

For series [6], the system named is Calf thymus DNA. Kind of series: Binding affinity to calf thymus DNA by isothermal titration calorimetric analysis. The format is nucleic-acid assay. As to conditions: Bos taurus.
The nature of series [7]: Solubility of the compound in pH 7 phosphate buffer at 100 uM by UV absorption spectra analysis. The format is physicochemical. As to conditions: pH 7, 100 µM.

Activity calls are given as the source filed them.

The term MIC denotes the smallest concentration in the dilution series that meets the test's criterion for growth inhibition. A lower MIC goes with a more susceptible organism. Usually IC50 stands for the concentration needed to halve the response being measured. Low values mean inhibition by little substance, high ones a need for much substance. `O=[N+]([O-])c1ccc2nc(NCc3ccc(C(F)(F)F)cc3)c(N3CCCCC3)nc2c1`: the MIC (against Staphylococcus aureus; in series [1]; in series [2]; in the series with Escherichia coli; in the series with Pseudomonas aeruginosa) was over 200 µg/mL each time. The IC50 in the series with HEK293 is over 200 µg/mL. Moreover, the result (in [3]; with Calf thymus DNA [4]; in the series on Calf thymus DNA [5]; with DNA; with Calf thymus DNA [6]) was inactive. The solubility entry in series [7] is “Soluble”.
